This data set is described as follows: Toxicity liver stage against HepG2, at 10uM. More on the design: test concentration 10 uM, cell line HepG2-A16-CD81EGFP. Particulars: human, HepG2-A16-CD81EGFP cells; read-out: INHIBITION
In kind it is cell-based. In a few lines:
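Uninfected HepG2-A16-CD81EGFP cells, 3 × 10^3 per well, 1536-well, plated on prespotted compound at 10 μM final, parasite-free screening media added to match infected plates; puromycin 10 μM positive, DMSO 0.5% negative; run in parallel with 48 h PbLuc assay at 37 °C, 5% CO2; viability by CellTiter-Glo luminescence, normalized to controls.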

In the case of `CN(C)c1nc2c(c(NCc3cc(O)ncn3)n1)CCCC2`, the cytotoxicity at 10 µM is -12.4%.
Consider `CN(Cc1cc(C(C)(C)C)n[nH]1)C(=O)CCC(=O)NC1CCCC1`, for which the cytotoxicity at 10 µM is -2.12%.
The figure for `COC(=O)CCn1ccc(=O)c2ccc(OC)cc21` is 17.1%; for `NCc1cn(CC2CCCN(C(=O)CC3=CCCCC3)C2)nn1` (stereo unspecified) it is 1.46%.
With `CC1(C)CNC(=O)c2nc(CCN3CCOCC3)[nH]c2C1`, the cytotoxicity at 10 µM is -10.7%.
Then `CN(C)CCN1CCC2(CCCN(Cc3cccn3C)C2)C1=O` (stereo unspecified), with -114%.
The figure for `CS(=O)(=O)N1C[C@H]2CC[C@@H](C1)N(Cc1ccc3nsnc3c1)C2` is 3.18%; for `Cc1csc(Nc2nccnc2C2CCCN2S(C)(=O)=O)n1` (stereo unspecified) it is -3.69%.
The figure for `CCc1noc(CNc2nc(-c3cccnc3)nc3c2CCNCC3)n1` is 0.562%; for `Cc1ccc(OCCC(=O)NC2CC(=O)N(C)C2)cc1C` (stereo unspecified) it is -9.25%.
`CC(CNC(=O)c1ccc(Cl)cc1I)N1CCCC1` (stereo unspecified): the cytotoxicity at 10 µM was -5.69%.
On to `O=C(COc1ccccc1)N1CCCC1c1ccc[nH]1` (stereo unspecified), for which the cytotoxicity at 10 µM is -0.575%.
Then `Cc1cc(N2CCCC2)nc(CNS(=O)(=O)Cc2ccccc2)n1`, with 7.48%; and `Cc1noc(C)c1CN1CCO[C@H]2CN(Cc3nccn3C)C[C@H]21`, with 2.64%; and `Cc1cc(C)n(CC2CN(CCOc3ccccc3C#N)CCO2)n1` (stereo unspecified), with -3.71%.
The figure for `CCC(NC(=O)c1ccco1)c1ccccc1OCC(=O)N1CCCC1` (stereo unspecified) is 4.9%; for `Cc1nc(CN2CCCN(C(=O)COCC3CC3)CC2)cs1` it is -11%; for `COc1ncc(NCc2ccc(F)cc2)cc1C(N)=O` it is -0.976%.
The figure for `O=C(NCc1ccccn1)NCC(c1ccco1)N1CCCCC1` (stereo unspecified) is -2.93%; for `CCCN1CCCN(CCCOc2cccc(C#N)c2)CC1` it is 18%; for `COc1ccc(-c2nc(CN3CCCS3(=O)=O)co2)cc1` it is -6.24%.
On to `Cc1cc(C)cc(NC(=O)CN2CCCC(n3cncn3)C2)c1` (stereo unspecified), for which the cytotoxicity at 10 µM is -9.93%.
On to `O=C(NC1CCCc2nc(N3CCCCC3)ncc21)C1CCCC1` (stereo unspecified), for which the cytotoxicity at 10 µM was -2.05%.
Then `CN(C)c1cc2c(nn1)CCN(C(=O)Cc1noc3ccccc13)C2`, with -10.7%.
As for `Cn1ncc2c1NC(=O)CC2c1c(F)cccc1Cl` (stereo unspecified), the cytotoxicity at 10 µM was 46.1%.
Then `COC(=O)CNC(=O)c1c(-n2cnnn2)sc2c1CCCC2`, with 10.6%.
For the molecule `O=C(NC1CC1)[C@H]1C[C@H]2OCC[C@H]2N(CC2CC2)C1`, the cytotoxicity at 10 µM turned out to be 2.76%.
Then `Cn1cc(S(=O)(=O)NCC2CCN(C(=O)Oc3ccccc3)CC2)cn1`, with -8.36%.
The figure for `O=C(c1cc(COc2ccc3c(c2)OCO3)[nH]n1)N1CCCC(O)C1` (stereo unspecified) is -8.07%; for `COc1ncccc1C(=O)N1CCC2(CC1)CC(OC)CO2` (stereo unspecified) it is -97%; for `O=C(CCS(=O)(=O)C1CCCC1)N1CCCC1c1ccsc1` (stereo unspecified) it is 1.06%.
The figure for `Cc1nonc1C(=O)N1CCc2c(ncn2CCc2ccccc2)C1` is -0.207%; for `Cc1cc(CN2C[C@@H]3COC[C@]3(CNC(=O)c3ccsc3)C2)no1` it is 1.41%; for `CC(C)Oc1cc(N2CCC(C(N)=O)CC2)nc(N)n1` it is 2.96%.
Regarding `CSc1ccc(CNC2CCN(CCc3ccncc3)CC2)cc1`, the cytotoxicity at 10 µM was -8.14%.
The figure for `CCN(C(=O)C1CCC1)C(c1cccnc1)c1ccc2c(c1)CCO2` (stereo unspecified) is -7.88%; for `Cc1ccc(NC2CCN(C(=O)c3ccc(C(N)=O)s3)CC2)nn1` it is 1.8%.
The figure for `CC(C)OC(=O)c1ccc(Cl)c(NC(=O)NCCN2CCOCC2)c1` is -54.4%; for `COc1cc(Cl)cc(C(=O)N2CCC3(CC2)CNC(=O)C3)c1` it is -18.1%; for `Cc1cc(C2CCCN2C(=O)NCc2ccccn2)on1` (stereo unspecified) it is 1.47%.
The figure for `CN(Cc1csc(-c2ccccc2)n1)Cc1ncccc1C(=O)O` is 6.03%.
On to `CC(C)=CCN1CC2(CCN(Cc3cccc(C#N)c3)CC2)CC1=O`, for which the cytotoxicity at 10 µM was -4.39%.
For `CC(C)CCN(C(=O)c1cccc(NC(N)=O)c1)C1CC1`, the cytotoxicity at 10 µM was -6.46%.
Then `Cc1cc(C(=O)N2C[C@@H]3CCCO[C@@H]3[C@H](N(C)C(C)C)C2)c(C)[nH]1`, with 10.2%.
The figure for `c1ncn(CC2CCCN(Cc3noc(C4CC4)n3)C2)n1` (stereo unspecified) is 0.428%.
Consider `CC(C)c1nc(C2CCCN2CCc2ccccn2)no1` (stereo unspecified), for which the cytotoxicity at 10 µM came to 3.38%.
For `COc1ccccc1N1CCN(C(=O)Cn2nc(C)c(C)c2C)C(C)C1` (stereo unspecified), the cytotoxicity at 10 µM turned out to be 2.96%.
On to `OCCN1CCN(Cc2coc(-c3ccccc3Cl)n2)CC1`, for which the cytotoxicity at 10 µM is -7.57%.
Then `CC(Cn1ccnc1)NC(=O)N(C)Cc1ccc2c(c1)OCCO2` (stereo unspecified), with -29.5%; and `COC(=O)Cc1cccc(NC(=O)Cc2ccon2)c1`, with -2.93%.
Then `Cc1cc2n(n1)[C@@H](C(F)(F)F)C[C@@H](C1CCN(C(=O)C(C)C)CC1)N2`, with -30%.
The figure for `CN(C)C(CNC(=O)c1nc(N2CCOCC2)ncc1Cl)c1cccs1` (stereo unspecified) is 8.26%.
Consider `CSc1ncc(C(=O)N2C[C@@H]3CC[C@H]2CN(Cc2ccccc2)C3)cn1`, for which the cytotoxicity at 10 µM was -7.49%.
Regarding `CCn1nc2c(cc1=O)CN(Cc1cc(C)on1)CC2`, the cytotoxicity at 10 µM worked out at 0.341%.
The figure for `Fc1cccc(-c2nnn3c2COC(CNCc2nccs2)C3)c1` (stereo unspecified) is -102%; for `Cc1cnc(N2C[C@@H]3[C@@H](C2)OCC(=O)N3CC(C)C)nc1` it is -0.173%; for `O=C1CCCN1Cc1ncn2c1CN(C(=O)NC1CCCC1)CCC2` it is -147%.
Take `CC(=O)N(C)Cc1cncc(C2CCCN2C2CCOCC2)n1` (stereo unspecified): the cytotoxicity at 10 µM is -5.34%.
Then `CC(CN1CCC2(CC1)N=C(N(C)C)NC2=O)c1ccccc1` (stereo unspecified), with 2.92%.
Then `O=C(c1cnccn1)N1C[C@H]2CC[C@@H](C1)N(S(=O)(=O)c1cccnc1)C2`, with -2.03%; and `NC(=O)CC1CCN(S(=O)(=O)c2cnn(-c3ccccc3)c2)CC1`, with 12%; and `O=C(O)c1cccnc1N1CCN(Cc2ccc(F)cc2)C(CCO)C1` (stereo unspecified), with 12.3%.
With `CN(C)C(C(=O)N1CC(Oc2ccccc2F)C1)c1ccc(F)cc1` (stereo unspecified), the cytotoxicity at 10 µM amounted to 1.28%.
In the case of `CN(Cc1c(Cl)ccc2cccnc12)CC(C)(CO)CO`, the cytotoxicity at 10 µM is 7.6%.
Then `CCn1c(C)cc(C(=O)N2CCC(NC(=O)c3ccc(C)o3)CC2)c1C`, with -7.45%; and `CC(C)Cc1noc(CN(C)C2CCCC2)n1`, with 0.274%.
As for `Cc1c(C(=O)N2CCN(c3ccccn3)CC2)n(C)c2ccc(Cl)cc12`, the cytotoxicity at 10 µM is 3.95%.
For the molecule `CN(C)c1ncc(-c2ccc(NC(=O)[C@@H]3CCCCN3)cc2)cn1`, the cytotoxicity at 10 µM was -7.94%.
As to `NCCC(=O)N1CCC2(CC1)CN(C(=O)Cc1cccc(Cl)c1)CCO2`, the cytotoxicity at 10 µM worked out at 5.56%.
Consider `COc1ccc(OCCN2CCOCS2(=O)=O)cc1`, for which the cytotoxicity at 10 µM came out at 2.6%.
The figure for `O=S(=O)(c1ccccc1Cl)N1CCc2nc(C3CCNCC3)ncc2C1` is 14.2%; for `Cn1cc(C(=O)Nc2cccc(Oc3ccncc3)c2)ccc1=O` it is -1.21%.
In the case of `CC(=O)N1CCN(C(=O)c2cc(C(C)C)no2)[C@H]2CS(=O)(=O)C[C@H]21`, the cytotoxicity at 10 µM is -7.8%.
The figure for `O=C(NCCCN1CCOCC1)c1ccc(Cl)cc1Cl` is -3.64%; for `O=c1[nH]c2cn(-c3ccc(Cl)cc3)c(=O)n2[nH]1` it is 2.43%; for `N[C@@H](Cc1ccccc1)c1nnc(S(=O)(=O)Cc2ccccc2)o1` it is 13.3%.
The figure for `CNS(=O)(=O)CCNCC1(O)CCCN(CCC2CCCCC2)C1=O` (stereo unspecified) is 0.28%.
As to `O=C(Nc1cn[nH]c1)N1CCN(CCSc2ccccc2)CC1`, the cytotoxicity at 10 µM was determined as 4.32%.
The figure for `Cc1nc(CN2CCC2(CCCc2ccccn2)C(=O)N(C)C)co1` (stereo unspecified) is 11.4%.
Consider `Cc1ncsc1CCN1CCN(C(=O)c2ccc(=O)[nH]c2)CC1`, for which the cytotoxicity at 10 µM amounted to 4.38%.
As for `Cn1cc(CN2CCCn3cnc(CN4CCCC4=O)c3C2)cn1`, the cytotoxicity at 10 µM was -1.39%.
With `COc1cccc(-c2nnn(C3CCN(CC(F)(F)F)C3=O)n2)c1` (stereo unspecified), the cytotoxicity at 10 µM turned out to be 3.34%.
Consider `COc1ccc(N2CCN(C(=O)COc3c(C)occc3=O)CC2)cc1`, for which the cytotoxicity at 10 µM is -2.67%.
For `COc1ccc2c(ccn2CC(=O)Nc2n[nH]c(CC(C)C)n2)c1`, the cytotoxicity at 10 µM was -6.19%.
With `CC(=O)N1Cc2ccnn2CC(C(=O)NCc2cccnc2)C1` (stereo unspecified), the cytotoxicity at 10 µM was -97%.
Then `CCS(=O)(=O)NCC1Cn2nnc(-c3cccc(C)c3)c2CO1` (stereo unspecified), with -120%.
Then `Cc1cc(C(=O)N2CCN(C(=O)CCC3CCCCC3)CC2)n(C)n1`, with -3.06%; and `Cc1nc(S(=O)(=O)N2CCCCc3ccccc32)cn1C`, with -2.38%.
The figure for `Cc1ncnc2c1CCN(C(=O)c1ccncc1)CC2` is 12%; for `CCN(C(=O)c1ccc2nnc(C3CCN(CCOC)C3)n2c1)C(C)C` (stereo unspecified) it is -114%; for `Cc1nn(CC(C)C)c(N(C)C)c1CNCCC(=O)NC(C)C` it is 7.45%.
As for `NCCC(=O)NCC1(O)CCCN(c2ccnc3cccnc23)C1` (stereo unspecified), the cytotoxicity at 10 µM was found to be 0.72%.
As for `O=S1(=O)CCN(CCCc2ccc(Cl)cc2)CC1`, the cytotoxicity at 10 µM was found to be 1.91%.
The figure for `Nc1ncnc2nc(C3CCN(C(=O)Cc4ccccc4)C3)ccc12` (stereo unspecified) is 2.65%; for `CCCNc1cc(C(=O)N2CCOCC2)nc(C)n1` it is 10.8%.
Then `O=C(Cc1ccsc1)N1CCC(c2ccncc2)CC1`, with 8.89%.

Source of the values: ChEMBL document CHEMBL4513216, “Probing the Open Global Health Chemical Diversity Library for Multistage-Active Starting Points for Next-Generation Antimalarials” (ACS Infect Dis, 2020).
